{"source": "ChEMBL document CHEMBL3259682", "about": "“Synthesis, β-haematin inhibition, and in vitro antimalarial testing of isocryptolepine analogues: SAR study of indolo[3,2-c]quinolines with various substituents at C2, C6, and N11” (Bioorg Med Chem, 2014)"}
{"test_system": "L6", "assay": "Cytotoxicity against rat L6 cells after 70 hrs by Alamar Blue assay", "format": "functional, cell-based", "details": "L6, 70 h", "how_it_was_run": "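Rat skeletal myoblast L6 cells, 4000 per well, in RPMI 1640 with 1% L-glutamine and 10% fetal bovine serum. Eleven 3-fold serial drug dilutions were tested. Alamar Blue was added for a final 2 h. Fluorescence was read at excitation 536 nm and emission 588 nm. IC₅₀ is the mean of two independent assays.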", "units": {"IC50": "nM"}}
{"smiles": "NCCCNc1nc2ccccc2c2[nH]c3ccccc3c12", "IC50": 627}
{"smiles": "NCCCCCNc1nc2ccccc2c2[nH]c3ccccc3c12", "IC50": 816}
{"smiles": "NCCCCCCNc1nc2ccccc2c2[nH]c3ccccc3c12", "IC50": 1180}
{"smiles": "O=C(NCCCNc1nc2ccc(Cl)cc2c2[nH]c3ccccc3c12)Nc1ccccc1", "IC50": 2570}
{"smiles": "O=S(=O)(NCCCNc1nc2ccccc2c2[nH]c3ccccc3c12)c1ccccc1", "IC50": 811}
{"smiles": "CCN(CC)C(=O)NCCCNc1nc2ccccc2c2[nH]c3ccccc3c12", "IC50": 3570}
{"smiles": "COc1ccc2nc(NCCCNC(=O)Nc3ccccc3)c3c4ccccc4[nH]c3c2c1", "IC50": 1520}
{"smiles": "OCCNc1nc2ccccc2c2[nH]c3ccccc3c12", "IC50": 891}
{"smiles": "COc1ccc2nc(NCCCN)c3c4ccccc4n(C)c3c2c1", "IC50": 138}
{"smiles": "CC(CNC(=O)Nc1ccccc1)CNc1nc2ccc(Cl)cc2c2[nH]c3ccccc3c12", "note": "(stereo not drawn)", "IC50": 4110}
{"smiles": "c1ccc(CNc2nc3ccccc3c3[nH]c4ccccc4c23)cc1", "IC50": 2930}
{"smiles": "CS(=O)(=O)NCCCNc1nc2ccccc2c2[nH]c3ccccc3c12", "IC50": 1060}
{"test_system": "Plasmodium falciparum", "assay": "Antimalarial activity against erythrocytic stage of chloroquine-sensitive Plasmodium falciparum NF54 after 48 hrs by [3H]-hypoxanthine incorporation assay", "format": "functional, organism-based", "details": "not given", "how_it_was_run": "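³H-hypoxanthine incorporation against P. falciparum NF54. DMSO stocks at 10 mg/mL were added to cultures in hypoxanthine-free RPMI 1640 with HEPES, NaHCO₃, neomycin and Albumax, using human A⁺ red cells at 2.5% haematocrit and 0.3% parasitaemia. Eleven 3-fold serial dilutions were tested. Incubation was under 4% CO₂/3% O₂/93% N₂. ³H-hypoxanthine was added after 48 h, followed by a further 24 h. Cells were harvested onto glass-fibre filters. IC₅₀ is the mean of two independent assays.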", "units": {"IC50": "nM"}}
{"smiles": "C[C@@H]1CC[C@H]2[C@@H](C)C(=O)O[C@@H]3O[C@@]4(C)CC[C@@H]1[C@]32OO4", "note": "[ARTEMISININ]", "IC50": 4.3}
{"smiles": "NCCCNc1nc2ccccc2c2[nH]c3ccccc3c12", "IC50": 13.7}
{"smiles": "NCCCCCNc1nc2ccccc2c2[nH]c3ccccc3c12", "IC50": 12.6}
{"smiles": "NCCCCCCNc1nc2ccccc2c2[nH]c3ccccc3c12", "IC50": 15}
{"smiles": "O=C(NCCCNc1nc2ccc(Cl)cc2c2[nH]c3ccccc3c12)Nc1ccccc1", "IC50": 27}
{"smiles": "O=S(=O)(NCCCNc1nc2ccccc2c2[nH]c3ccccc3c12)c1ccccc1", "IC50": 72}
{"smiles": "CCN(CC)C(=O)NCCCNc1nc2ccccc2c2[nH]c3ccccc3c12", "IC50": 41.1}
{"smiles": "COc1ccc2nc(NCCCNC(=O)Nc3ccccc3)c3c4ccccc4[nH]c3c2c1", "IC50": 17.1}
{"smiles": "OCCNc1nc2ccccc2c2[nH]c3ccccc3c12", "IC50": 141}
{"smiles": "COc1ccc2nc(NCCCN)c3c4ccccc4n(C)c3c2c1", "IC50": 32.9}
{"smiles": "CC(CNC(=O)Nc1ccccc1)CNc1nc2ccc(Cl)cc2c2[nH]c3ccccc3c12", "note": "(stereo not drawn)", "IC50": 10.9}
{"smiles": "c1ccc(CNc2nc3ccccc3c3[nH]c4ccccc4c23)cc1", "IC50": 18.6}
{"smiles": "CS(=O)(=O)NCCCNc1nc2ccccc2c2[nH]c3ccccc3c12", "IC50": 54.3}
{"test_system": "not listed separately", "assay": "Selectivity index, ratio of IC50 for rat L6 cells to IC50 for erythrocytic stage of chloroquine-sensitive Plasmodium falciparum NF54", "format": "toxicity, cell-based", "details": "read-out: Ratio IC50", "how_it_was_run": "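Selectivity index is the L6 cytotoxicity IC₅₀ divided by the NF54 antiplasmodial IC₅₀. Each IC₅₀ is the mean of two independent assays.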"}
{"smiles": "NCCCNc1nc2ccccc2c2[nH]c3ccccc3c12", "selectivity ratio": 45.8}
{"smiles": "NCCCCCNc1nc2ccccc2c2[nH]c3ccccc3c12", "selectivity ratio": 64.8}
{"smiles": "NCCCCCCNc1nc2ccccc2c2[nH]c3ccccc3c12", "selectivity ratio": 78.8}
{"smiles": "O=C(NCCCNc1nc2ccc(Cl)cc2c2[nH]c3ccccc3c12)Nc1ccccc1", "selectivity ratio": 95.1}
{"smiles": "O=S(=O)(NCCCNc1nc2ccccc2c2[nH]c3ccccc3c12)c1ccccc1", "selectivity ratio": 11.3}
{"smiles": "CCN(CC)C(=O)NCCCNc1nc2ccccc2c2[nH]c3ccccc3c12", "selectivity ratio": 86.8}
{"smiles": "COc1ccc2nc(NCCCNC(=O)Nc3ccccc3)c3c4ccccc4[nH]c3c2c1", "selectivity ratio": 88.8}
{"smiles": "OCCNc1nc2ccccc2c2[nH]c3ccccc3c12", "selectivity ratio": 6.3}
{"smiles": "COc1ccc2nc(NCCCN)c3c4ccccc4n(C)c3c2c1", "selectivity ratio": 4.2}
{"smiles": "CC(CNC(=O)Nc1ccccc1)CNc1nc2ccc(Cl)cc2c2[nH]c3ccccc3c12", "note": "(stereo not drawn)", "selectivity ratio": 377}
{"smiles": "c1ccc(CNc2nc3ccccc3c3[nH]c4ccccc4c23)cc1", "selectivity ratio": 158}
{"smiles": "CS(=O)(=O)NCCCNc1nc2ccccc2c2[nH]c3ccccc3c12", "selectivity ratio": 19.6}
{"test_system": "Plasmodium falciparum", "assay": "Antimalarial activity against erythrocytic stage of chloroquine/pyrimethamine-resistant Plasmodium falciparum K1 after 48 hrs by [3H]-hypoxanthine incorporation assay", "format": "functional, organism-based", "details": "not given", "how_it_was_run": "(§1)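 Chloroquine/pyrimethamine-resistant K1 and drug-susceptible NF54 P. falciparum were grown in hypoxanthine-free RPMI 1640 with HEPES, NaHCO₃, neomycin and Albumax, in human A⁺ erythrocytes at 2.5% haematocrit and 0.3% parasitaemia. DMSO stocks were 10 mg/mL, tested in eleven 3-fold dilutions under 4% CO₂/3% O₂/93% N₂. ³H-hypoxanthine was added at 48 h, then 24 h more before filter harvest. IC₅₀ is the mean of two assays; RI = K1/NF54 IC₅₀.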", "units": {"IC50": "nM"}}
{"smiles": "C[C@@H]1CC[C@H]2[C@@H](C)C(=O)O[C@@H]3O[C@@]4(C)CC[C@@H]1[C@]32OO4", "note": "[ARTEMISININ]", "IC50": 2.8}
{"smiles": "NCCCNc1nc2ccccc2c2[nH]c3ccccc3c12", "IC50": 82.7}
{"smiles": "NCCCCCNc1nc2ccccc2c2[nH]c3ccccc3c12", "IC50": 25.1}
{"smiles": "NCCCCCCNc1nc2ccccc2c2[nH]c3ccccc3c12", "IC50": 90.2}
{"smiles": "O=C(NCCCNc1nc2ccc(Cl)cc2c2[nH]c3ccccc3c12)Nc1ccccc1", "IC50": 50}
{"smiles": "O=S(=O)(NCCCNc1nc2ccccc2c2[nH]c3ccccc3c12)c1ccccc1", "IC50": 92.9}
{"smiles": "COc1ccc2nc(NCCCNC(=O)Nc3ccccc3)c3c4ccccc4[nH]c3c2c1", "IC50": 19.6}
{"smiles": "CC(CNC(=O)Nc1ccccc1)CNc1nc2ccc(Cl)cc2c2[nH]c3ccccc3c12", "note": "(stereo not drawn)", "IC50": 17.5}
{"test_system": "not listed separately", "assay": "Selectivity index, ratio of IC50 for rat L6 cells to IC50 for chloroquine/pyrimethamine-resistant Plasmodium falciparum K1", "format": "toxicity, cell-based", "details": "read-out: Ratio IC50"}
{"smiles": "NCCCNc1nc2ccccc2c2[nH]c3ccccc3c12", "selectivity ratio": 7.6}
{"smiles": "NCCCCCNc1nc2ccccc2c2[nH]c3ccccc3c12", "selectivity ratio": 32.5}
{"smiles": "Cn1cc2c3ccccc3nc-2c2ccccc21", "note": "[ISOCRYPTOLEPINE]", "selectivity ratio": 1.5}
{"smiles": "NCCCCCCNc1nc2ccccc2c2[nH]c3ccccc3c12", "selectivity ratio": 13.1}
{"smiles": "O=C(NCCCNc1nc2ccc(Cl)cc2c2[nH]c3ccccc3c12)Nc1ccccc1", "selectivity ratio": 51.4}
{"smiles": "O=S(=O)(NCCCNc1nc2ccccc2c2[nH]c3ccccc3c12)c1ccccc1", "selectivity ratio": 8.7}
{"smiles": "COc1ccc2nc(NCCCNC(=O)Nc3ccccc3)c3c4ccccc4[nH]c3c2c1", "selectivity ratio": 77.4}
{"smiles": "CC(CNC(=O)Nc1ccccc1)CNc1nc2ccc(Cl)cc2c2[nH]c3ccccc3c12", "note": "(stereo not drawn)", "selectivity ratio": 235}
{"test_system": "not listed separately", "assay": "Resistance index, ratio of IC50 for chloroquine/pyrimethamine-resistant Plasmodium falciparum K1 to IC50 for erythrocytic stage of chloroquine-sensitive Plasmodium falciparum NF54", "format": "functional", "details": "not given", "how_it_was_run": "as §1"}
{"smiles": "C[C@@H]1CC[C@H]2[C@@H](C)C(=O)O[C@@H]3O[C@@]4(C)CC[C@@H]1[C@]32OO4", "note": "[ARTEMISININ]", "Ratio IC50": 0.7}
{"smiles": "NCCCNc1nc2ccccc2c2[nH]c3ccccc3c12", "Ratio IC50": 6}
{"smiles": "NCCCCCNc1nc2ccccc2c2[nH]c3ccccc3c12", "Ratio IC50": 2}
{"smiles": "NCCCCCCNc1nc2ccccc2c2[nH]c3ccccc3c12", "Ratio IC50": 6}
{"smiles": "O=C(NCCCNc1nc2ccc(Cl)cc2c2[nH]c3ccccc3c12)Nc1ccccc1", "Ratio IC50": 1.9}
{"smiles": "O=S(=O)(NCCCNc1nc2ccccc2c2[nH]c3ccccc3c12)c1ccccc1", "Ratio IC50": 1.3}
{"smiles": "COc1ccc2nc(NCCCNC(=O)Nc3ccccc3)c3c4ccccc4[nH]c3c2c1", "Ratio IC50": 1.1}
{"smiles": "CC(CNC(=O)Nc1ccccc1)CNc1nc2ccc(Cl)cc2c2[nH]c3ccccc3c12", "note": "(stereo not drawn)", "Ratio IC50": 1.6}
{"biological_target": "not listed separately", "assay": "Binding affinity to haematin assessed as inhibition of beta-haematin formation after 5 to 6 hrs by pyridine-ferrichrome-based method", "details": "not given", "how_it_was_run": "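Detergent (NP-40) mediated β-haematin formation assay, run manually. Compounds came from 20, 2 and 0.4 mM DMSO stocks, tested at 0–1000 µM final. Haematin was 100 µM final in 0.5 M acetate buffer, pH 4.8. Incubation was 5–6 h at 37 °C. Read-out used the pyridine-ferrichrome method with UV–vis absorbance. IC₅₀ came from sigmoidal dose–response fits.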", "units": {"IC50": "nM"}}
{"smiles": "NCCCNc1nc2ccccc2c2[nH]c3ccccc3c12", "IC50": 116000}
{"smiles": "NCCCCCNc1nc2ccccc2c2[nH]c3ccccc3c12", "IC50": 81000}
{"smiles": "NCCCCCCNc1nc2ccccc2c2[nH]c3ccccc3c12", "IC50": 49600}
{"smiles": "O=C(NCCCNc1nc2ccc(Cl)cc2c2[nH]c3ccccc3c12)Nc1ccccc1", "IC50": 14400}
{"smiles": "O=S(=O)(NCCCNc1nc2ccccc2c2[nH]c3ccccc3c12)c1ccccc1", "IC50": 24200}
{"smiles": "CCN(CC)C(=O)NCCCNc1nc2ccccc2c2[nH]c3ccccc3c12", "IC50": 39200}
{"smiles": "COc1ccc2nc(NCCCNC(=O)Nc3ccccc3)c3c4ccccc4[nH]c3c2c1", "IC50": 14800}
{"smiles": "OCCNc1nc2ccccc2c2[nH]c3ccccc3c12", "IC50": 200000}
{"smiles": "COc1ccc2nc(NCCCN)c3c4ccccc4n(C)c3c2c1", "IC50": 56900}
{"smiles": "CC(CNC(=O)Nc1ccccc1)CNc1nc2ccc(Cl)cc2c2[nH]c3ccccc3c12", "note": "(stereo not drawn)", "IC50": 14600}
{"smiles": "c1ccc(CNc2nc3ccccc3c3[nH]c4ccccc4c23)cc1", "IC50": 30600}
{"smiles": "CS(=O)(=O)NCCCNc1nc2ccccc2c2[nH]c3ccccc3c12", "IC50": 118000}
